Among the data in PubChem BioAssay AID488891 (Broad Institute, 2010) are caspase activation and AC50 values, retold here.

Calls of active or inactive are those of the source.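 Rule for the calls: active = compounds raising caspase signal with a fitted AC50 no higher than the top valid dose tested; inconclusive = flat fit at partial mid-level activity, or unreliable fit; inactive = the rest.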

System in the first experiment: not listed separately
The experiment can be described thus: caspase activation in A1/BIM-primed MEFs, dose response, A1 inhibitor project, cell-based, alternate A1 construct, Caspase-Glo luminescence, dry powder (AID 488891). Particulars: MEF Flag-A1-IRES-BIM, caspase-Glo luminescence, 3 h; at 150 µM (top of the series). The method, boiled down: (§1)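 Test system – mouse embryonic fibroblasts primed with Flag-A1-IRES-BIM construct · Doses – compound dose-response series, pin-transferred on day 2 · Times – 3 h compounds at 37 °C, 1 h detection reagent at RT · Technique – luminescence with CaspaseGlo reagent · Read-out basis – caspase activation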
`C=C1[C@@H](C)[C@H]2[C@H](Cc3ccccc3)NC(=O)[C@]23[C@H](OC(C)=O)/C=C/[C@](C)(O)C(=O)[C@@H](C)C/C=C/[C@H]3[C@@H]1O`: the caspase activation is 1.11% (inactive). The same measure, in the same setting: then `CC(=O)OC(C)(C)/C=C/C(=O)[C@](C)(O)C1[C@H](O)C[C@@]2(C)C3CC=C4C(C[C@H](O)C(=O)C4(C)C)[C@]3(C)C(=O)C[C@]12C` (stereo not given in full), with 3.76% (inactive).

With `COc1cc(/C=C(/C#N)c2nc3ccccc3[nH]2)ccc1OCC(=O)Nc1ccccc1C(C)C`, the caspase activation was 0.299% (inactive).

For the next experiment, the system named is MEF Flag-A1-IRES-BIM, caspase-Glo luminescence, 3 h. The experiment is described as above.
Details: not given
In a few lines:
as §1
As to `Cc1c(C=O)c(C=O)c(C)n1Cc1ccccc1`, the AC50 was 12.9 µM. The same measure, in the same setting: then `Cc1ccc(CS(=O)(=O)c2ncc(Cl)c(C(=O)Nc3nnc(C(C)C)s3)n2)cc1`, with 5.49 µM. As for `COc1cc(CN2CCN(c3cc(C)ccc3C)CC2)ccc1O`, the AC50 is 7.24 µM.

On to `Cc1cc(C(=O)CCl)c(C)n1CCc1ccc(Cl)cc1`, for which the AC50 was 9 µM.

Turning to `CCOC(=O)CSC1=N/C(=C/c2ccc(-n3cncn3)cc2)C(=O)N1C(C)=O`, the AC50 is 11.1 µM. The same measure, in the same setting: then `CCc1nnc(NC(=O)c2nc(S(=O)(=O)Cc3ccccc3)ncc2Cl)s1`, with 11.6 µM; and `COc1cccc(C(=O)C(C#N)=C(SC)SC)c1`, with 1.64 µM. On the same count and under the same terms, then `O=C(CCl)N=c1sccn1Cc1ccccc1Cl`, with 1.28 µM; and `O=C(Oc1cccc(/C=N/Nc2nc(Nc3ccccc3)nc(N3CCOCC3)n2)c1)c1ccco1`, with 8.01 µM. The same measure, in the same setting: then `Cc1cccc(CS(=O)(=O)c2ncc(Cl)c(C(=O)Nc3nnc(C(C)C)s3)n2)c1`, with 12 µM; and `Cc1cccc(NC(=O)/C(C#N)=C/c2cn(CC(=O)NCc3ccco3)c3ccccc23)c1`, with 3.76 µM; and `C=C1[C@@H](C)[C@H]2[C@H](Cc3ccccc3)NC(=O)[C@]23OC(=O)/C=C\[C@H](O)CCC[C@@H](C)C/C=C/[C@H]3[C@@H]1O`, with 6.46 µM. For `CCSc1nnc(NC(=O)c2nc(S(=O)(=O)Cc3ccc(F)cc3)ncc2Cl)s1`, the AC50 was 13.1 µM.

In the case of `CC(=O)N[C@H]1[C@H](O[C@H]2CC[C@@]3(C)C(CC[C@]4(C)C3CC=C3[C@@H]5CC(C)(C)CC[C@]5(C(=O)OC5OCC(O)C(O)C5O)C(O)C[C@]34C)C2(C)C)O[C@H](COC2OCC(O)C(OC3OCC(O)C(O)C3O)C2O)[C@@H](O[C@@H]2O[C@@H](C)[C@H](O)[C@@H](O)[C@H]2O[C@@H]2O[C@@H](C)[C@H](O)[C@@H](O)[C@H]2O)[C@@H]1O` (stereo not given in full), the AC50 was 7.88 µM.

As to `COc1ccc(N(C(=O)CCl)C(C(=O)NCCc2ccccc2)c2cccs2)cc1Cl` (stereo not given), the AC50 was 9.36 µM. On the same count and under the same terms, then `Cn1c(=NC(=O)CCl)sc2ccccc21`, with 3.46 µM; and `C/C1=C/C(=O)O[C@@H]2C[C@@H](CC[C@H](C)/C=C\CC1)O[C@@](O)(C1CSC(=O)N1)C2` (stereo not given in full), with 0.607 µM; and `Cc1ccc(Sc2c([N+](=O)[O-])c(=O)n(C)c3ccccc23)cc1`, with 13.4 µM.

Consider `CCc1cc2c(=O)c(-c3cnn(-c4ccccc4)c3)c(C)oc2cc1OCC(=O)Nc1cccc(C)c1`, for which the AC50 was 5.29 µM.

On to `Nc1nc(F)nc2c1ncn2[C@@H]1O[C@H](CO)[C@@H](O)[C@H]1O`, for which the AC50 was 1.5 µM. Still for that read-out and setting: then `Cc1c(CCOC(=O)c2ccc(N3CCOCC3)c([N+](=O)[O-])c2)sc[n+]1CC#N`, with 14.2 µM; and `CC(C)(C)n1nc(-c2ccc(Cl)cc2)c2c(N)ncnc21`, with > 150 µM (inactive).
